“And” between values parts separate entries of the source, which are not always exact repeats. Equal values may be shown once. The source made the active and inactive calls. No cut-off for these calls is given here.
Experiments:
Cavia porcellus [1] = species: Cavia porcellus; assay: Antinociceptive activity against PGE-2 in guinea pig ileum at 3 uM; type: functional; details: read-out: pA2 (converted)
Outline: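 Ileum segments (2 cm) from male Hartley guinea pigs were held in modified Tyrode with atropine (0.14 μM) and pyrilamine (2.5 μM), at 37 °C under 95% O2/5% CO2 and 1 g tension. PGE2 concentration–response curves (2 min per dose) were run without and then with test compound. pA2 was calculated from the dose ratio at 3 μM compound.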

Mus musculus [2] = assay: Effective dose required for writhing response in mouse […] on ig administration; type: functional; details: po
Outline: (§1)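 In the mouse phenylbenzoquinone writhing test, male CD-1 mice (20–30 g) were dosed ig or sc. After 25 min, 0.025% phenylbenzoquinone was given ip, and writhes were counted over 10 min beginning 5 min later. Protection meant ≤ half the saline median. The ED50 is the dose protecting 50% of mice, with 95% confidence limits from maximum likelihood.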

Mus musculus [3] = assay: Antinociception at dosage of 30 mg/kg administered in 10 mice.; type: functional
Outline: (§2)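 Male albino CD-1 mice, 20–30 g, were given test compound sc or ig (0.1 mL/10 g) at 30 mg/kg. After 25 min they received 0.025% (w/v) phenylbenzoquinone ip. Writhes were counted for 10 min, starting 5 min later. A mouse counted as protected if its writhes were ≤ half the median of that day's saline group. The result is the number of mice protected.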

Cavia porcellus [4] = species: Cavia porcellus; assay: Antinociceptive activity against PGE-2 in guinea pig ileum at 3 uM; inactive; type: functional, organism-based
Mus musculus [5] = assay: Effective dose required for writhing response in mouse […] on sc administration; type: functional; outline: as §1
Mus musculus [6] = assay: Compound was evaluated for antinociception at dosage of 30 mg/kg administered in 9 mice; type: functional; outline: as §2

O=C(Cc1ccccc1)NNC(=O)N1Cc2ccccc2Oc2ccc(Cl)cc21
Kb (Cavia porcellus [1]): 1000 nM

CC(C)Cc1ccc(C(C)C(=O)O)cc1 (stereo not given) [IBUPROFEN]
ED50 (Mus musculus [2]): 4.8 mg/kg

Cl.O=C(NNC(=O)C(F)(F)C(O)c1ccncc1)N1Cc2ccccc2Oc2ccc(Cl)cc21 (stereo not given)
No. of mice (Mus musculus [3]): 5
ED50 (Mus musculus [2]): 12.3 mg/kg

Cl.O=C(Cc1cccnc1)NNC(=O)N1Cc2ccccc2Oc2ccc(Cl)cc21
No. of mice (Mus musculus [3]; 30 mg/kg): 3 and 5

Cl.O=C(NNC(=O)N1Cc2ccccc2Oc2ccc(Cl)cc21)c1cccnc1
pA2 (Cavia porcellus [4]): inactive
No. of mice (Mus musculus [3]; 30 mg/kg): 3 and 1

Cl.O=C(NNC(=O)N1Cc2ccccc2Oc2ccc(Cl)cc21)c1ccccn1
pA2 (Cavia porcellus [4]): inactive
No. of mice (Mus musculus [3]; 30 mg/kg): 3 and 2

CC(=O)Oc1ccccc1C(=O)O [ASPIRIN]
ED50 (Mus musculus [2]): 42.3 mg/kg

Cl.O=C(CCc1ccncc1)NNC(=O)N1Cc2ccccc2Oc2ccc(Cl)cc21
ED50 (Mus musculus [2]): 6.8 mg/kg
ED50 (Mus musculus [5]): 6.3 mg/kg
Kb (Cavia porcellus [1]): 316 nM

O=C(CCc1cccc[n+]1[O-])NNC(=O)N1Cc2ccccc2Oc2ccc(Cl)cc21
No. of mice (Mus musculus [3]; 30 mg/kg): 1 and 3

Cl.O=C(NNC(=O)C(F)(F)Cc1ccccn1)N1Cc2ccccc2Oc2ccc(Cl)cc21
ED50 (Mus musculus [2]): 9.7 mg/kg

O=C(CCCCCl)NNC(=O)N1Cc2ccccc2Oc2ccc(Cl)cc21 [PINADOLINE]
Kb (Cavia porcellus [1]): 631 nM

Cl.O=C(/C=C/c1ccncc1)NNC(=O)N1Cc2ccccc2Oc2ccc(Cl)cc21
No. of mice (Mus musculus [3]; 30 mg/kg): 2 and 4

CC(=O)NNC(=O)N1Cc2ccccc2Oc2ccc(Cl)cc21
Kb (Cavia porcellus [1]): 3160 nM

Cl.O=C(CCCc1ccccn1)NNC(=O)N1Cc2ccccc2Oc2ccc(Cl)cc21
No. of mice (Mus musculus [3]; 30 mg/kg): 4 and 5

O=C(/C=C/c1cccnc1)NNC(=O)N1Cc2ccccc2Oc2ccc(Cl)cc21
No. of mice (Mus musculus [3]; 30 mg/kg): 6 and 5

Cl.O=C(NNC(=O)N1Cc2ccccc2Oc2ccc(Cl)cc21)c1ccncc1
pA2 (Cavia porcellus [4]): inactive
No. of mice (Mus musculus [3]; 30 mg/kg): 1 and 2

Cl.O=C(Cc1ccccn1)NNC(=O)N1Cc2ccccc2Oc2ccc(Cl)cc21
pA2 (Cavia porcellus [4]): inactive
No. of mice (Mus musculus [3]): 2

CCCC(=O)NNC(=O)N1Cc2ccccc2Oc2ccc(Cl)cc21
Kb (Cavia porcellus [1]): 1000 nM

Cl.O=C(CCc1cccnc1)NNC(=O)N1Cc2ccccc2Oc2ccc(Cl)cc21
No. of mice (Mus musculus [3]; 30 mg/kg): 6 and 5

Cl.O=C(/C=C/c1ccccn1)NNC(=O)N1Cc2ccccc2Oc2ccc(Cl)cc21
pA2 (Cavia porcellus [4]): inactive
No. of mice (Mus musculus [3]; 30 mg/kg): 1 and 2

Cl.O=C(NNC(=O)C(F)(F)C(O)c1ccccn1)N1Cc2ccccc2Oc2ccc(Cl)cc21 (stereo not given)
ED50 (Mus musculus [2]): 9.1 mg/kg
ED50 (Mus musculus [5]): 7.1 mg/kg
Kb (Cavia porcellus [1]): 31.6 nM

O=C(CCc1cc[n+]([O-])cc1)NNC(=O)N1Cc2ccccc2Oc2ccc(Cl)cc21
No. of mice (Mus musculus [3]): 5

Cl.O=C(CCc1ccccn1)NNC(=O)N1Cc2ccccc2Oc2ccc(Cl)cc21
ED50 (Mus musculus [2]): 5.8 mg/kg
ED50 (Mus musculus [5]): 9.8 mg/kg
Kb (Cavia porcellus [1]): 398 nM

Cl.O=C(Cc1ccncc1)NNC(=O)N1Cc2ccccc2Oc2ccc(Cl)cc21
No. of mice (Mus musculus [3]): 1
No. of mice (Mus musculus [6]): 3

O=C(CCCc1ccncc1)NNC(=O)N1Cc2ccccc2Oc2ccc(Cl)cc21
No. of mice (Mus musculus [3]): 6
ED50 (Mus musculus [5]): 9.7 mg/kg

CCCCCC(=O)NNC(=O)N1Cc2ccccc2Oc2ccc(Cl)cc21
Kb (Cavia porcellus [1]): 251 nM

From ChEMBL document CHEMBL1126943, “N-substituted dibenzoxazepines as analgesic PGE2 antagonists” (J Med Chem, 1993)
